# According to ChEMBL document CHEMBL5712094, “The Gridlock transcriptional repressor impedes vertebrate heart regeneration by restricting expression of lysine methyltransferase” (2020):
# Calls of active or inactive are those of the source. The rule behind the calls is not given here.
# Experiments:
# [1] = test system: Cardiac Muscle Cell; assay: In vivo inhibition of Smyd2 KMT activity in grl5nt-/- mutant Zebrafish assessed as decrease in p-STAT3 level cardiomyocyte at 10 uM by immunostaining analysis; format: functional, cell-based; conditions: Danio rerio
# Method in brief: (§1)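 grl5nt−/− zebrafish underwent ventricular resection and were bath-treated in aquarium water from 6 to 7 dpa, with 0.5‰ DMSO as vehicle. Cryosections at 7 dpa were double-immunostained for P-Stat3 and Mef2. CMs with nuclear or perinuclear cytosolic P-Stat3 were counted in the injury border zone. n=4-6 fish; mean±s.e.m.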
# [2] = molecular target: N-lysine methyltransferase SMYD2 (Homo sapiens) (UniProt Q9NRG4); assay: Inhibition of Smyd2 KMT activity in human HEK 293T cells co-transfected with Flag-STAT3 and HA-Smyd2b assessed as decrease in Stat3 phosphorylation at 15 to 25 uM for 6 hrs by Co-IP assay; format: cell-based; conditions: dose 15-25 µM
# Chain of N-lysine methyltransferase SMYD2 (Homo sapiens) (Q9NRG4 whole entry): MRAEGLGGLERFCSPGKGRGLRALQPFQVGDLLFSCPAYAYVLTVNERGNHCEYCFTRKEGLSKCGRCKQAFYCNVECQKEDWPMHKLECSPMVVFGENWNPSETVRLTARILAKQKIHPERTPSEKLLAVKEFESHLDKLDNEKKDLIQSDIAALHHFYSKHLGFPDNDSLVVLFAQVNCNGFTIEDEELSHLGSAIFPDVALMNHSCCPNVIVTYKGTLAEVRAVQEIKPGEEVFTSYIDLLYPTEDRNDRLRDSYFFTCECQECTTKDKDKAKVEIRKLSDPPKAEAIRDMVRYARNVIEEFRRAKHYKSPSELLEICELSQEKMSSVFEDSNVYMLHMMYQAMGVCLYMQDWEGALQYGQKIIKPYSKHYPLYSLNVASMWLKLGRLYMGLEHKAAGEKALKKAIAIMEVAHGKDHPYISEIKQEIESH
# Method in brief: (§2)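 HEK 293T cells were co-transfected with Flag-Stat3 and HA-Smyd2b. Compound was added at 15 or 25 µM for 6 h, or at 2.5 or 5 µM for 28 h, before harvest at 48 h post-transfection. Lysates were made in denaturing buffer with 1% SDS at 100°C for 20 min, then diluted to 0.1% SDS. Stat3 was immunoprecipitated with anti-Flag beads for 4 h. Blots were probed for methyl-lysine and P-Stat3, normalized to Flag-Stat3. n=3.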
# [3] = test system: Cardiac Muscle Cell; assay: In vivo inhibition of Smyd2 KMT activity in grl5nt-/- mutant Zebrafish assessed as decrease in cardiomyocyte proliferation at 10 uM by immunostaining analysis; format: functional, cell-based; conditions: Danio rerio
# Method in brief: (§3)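 Adult zebrafish (WT siblings or grl5nt−/− mutants) underwent ventricular apex resection. Bath treatment in aquarium water ran from 6 to 7 dpa, with 0.5‰ DMSO as the vehicle control. Hearts were fixed at 7 dpa in 4% PFA and cut as 10 µm cryosections. Sections were given antigen retrieval at 98°C for 20 min, then stained for PCNA and Mef2. For each heart, 4-6 sections with the largest injury were imaged with a 10× objective. PCNA+Mef2+/Mef2+ cells were counted in a fixed region around the injury, and the section values were averaged per heart. n=5-11 fish.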
# [4] = In vivo inhibition of Smyd2 KMT activity in Zebrafish assessed as decrease in cardiomyocyte proliferation at 10 uM by immunostaining analysis relative to control; format: functional; conditions: Danio rerio, Cardiac muscle cell; method in brief: as §3
# [5] = molecular target: N-lysine methyltransferase SMYD2 (Homo sapiens) (UniProt Q9NRG4); assay: Inhibition of Smyd2 KMT activity in human HEK 293T cells co-transfected with Flag-STAT3 and HA-Smyd2b assessed as decrease in Stat3 methylation at 15 to 25 uM for 6 hrs by Co-IP assay; format: cell-based; conditions: dose 15-25 µM; method in brief: as §2
# [6] = molecular target: N-lysine methyltransferase SMYD2 (Homo sapiens) (UniProt Q9NRG4); assay: Inhibition of Smyd2 KMT activity in human HEK 293T cells co-transfected with Flag-STAT3 and HA-Smyd2b assessed as decrease in Stat3 methylation at 5 to 2.5 uM for 28 hrs by Co-IP assay; format: cell-based; conditions: dose 5-2.5 µM; method in brief: as §2
# [7] = molecular target: N-lysine methyltransferase SMYD2 (Homo sapiens) (UniProt Q9NRG4); assay: Inhibition of Smyd2 KMT activity in human HEK 293T cells co-transfected with Flag-STAT3 and HA-Smyd2b assessed as decrease in Stat3 phosphorylation at 5 to 2.5 uM for 28 hrs by Co-IP assay; format: cell-based; conditions: dose 5-2.5 µM; method in brief: as §2
# [8] = test system: Cardiac Muscle Cell; assay: In vivo inhibition of Smyd2 KMT activity in grl5nt-/- mutant Zebrafish assessed as decrease in cardiomyocyte proliferation at 5 uM by immunostaining analysis; format: functional, cell-based; conditions: Danio rerio; method in brief: as §3
# [9] = test system: Cardiac Muscle Cell; assay: In vivo inhibition of Smyd2 KMT activity in grl5nt-/- mutant Zebrafish assessed as decrease in p-STAT3 level cardiomyocyte at 5 uM by immunostaining analysis; format: functional, cell-based; conditions: Danio rerio; method in brief: as §1
# [10] = In vivo inhibition of Smyd2 KMT activity in Zebrafish assessed as decrease in cardiomyocyte proliferation at 5 uM by immunostaining analysis relative to control; format: functional; conditions: Danio rerio, Cardiac muscle cell; method in brief: as §3
SMILES,inhibition [1],inhibition [2],inhibition [3],inhibition in vivo at 10 µM [4],inhibition [5],inhibition [6],inhibition [7],inhibition [8],inhibition [9],inhibition in vivo at 5 µM [10]
O=C1COc2c(CCNCCN(C(=O)CCNCCc3ccc(Cl)c(Cl)c3)C3CCCCC3)ccc(O)c2N1,Active,Active,Active,34%,Active,,,,,
Cc1cn(CCN2CCN(c3ccccc3-c3cc(C#N)cc(C(=O)NCCCN4CCCC4)c3)CC2)c2ccccc12,,,,,,Active,Active,Active,Active,25%
